Screening results as filed in PubChem BioAssay.
Shown is part of a subset that was picked to be rich in hits.
UPR XBP1 act = activators of adaptive arm of unfolded protein response (XBP1); CHO-XBP1 luciferase reporter, IRE1-XBP1 UPR activation, luminescence; percent of tunicamycin response, DMSO as zero; activation, % at 20 µM; hit rate 0.33% among 330,000; AID 463104;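 active = versus positive control, 20 µM dose yields 30% or more activation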;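 note: 100% = tunicamycin at 10 µg/mL and 0% = DMSO only wells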
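Material – CHO cell line with stable XBP1 luciferase reporter · Buffer or medium – F12 plus 10% FBS · Compound – single point, 20 µM final compound, 1% DMSO · Schedule – 16-18 h cell attachment at 37 °C, then 6 h compound exposure · Signal – Steady-Glo luminescence read · Benchmarks – high control tunicamycin 10 µg/mL final, low control DMSO vehicle only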
CHOP inh = CHOP inhibition in unfolded protein response | CHO-K1 CHOP-promoter luciferase, tunicamycin-induced, 15-18 h | inhibition, % at 10 µM | hit rate 3.8% among 220,000 | AID 2732;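 active = compounds that reduced the stress-induced luciferase reporter signal by more than about 70% of percent inhibition, limit read from the data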;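 note: 0% = tunicamycin plus vehicle and 100% = wells without tunicamycin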
T cruzi repl = blocks replication of Trypanosoma cruzi; T. cruzi beta-gal in NIH3T3, luminescence, 90 h; inhibition, % (test concentration not listed); hit rate 1.4% among 300,000; AID 1885;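 active = mean inhibition across valid replicates above about 55%, limit read from the data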;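 note: signal also drops with host cell toxicity which is not excluded here; 0% = plate median of DMSO wells and 100% = zero luminescence signal; higher percent means less beta-gal luminescence so fewer parasites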
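Assay system: NIH/3T3 fibroblasts plus reporter T. cruzi. Amount: NIH/3T3 cells, 5,000 per well. Buffer or medium: DMEM, 2% fetal bovine serum. Doses: compound pinned at 50 nL/well, DMSO. Schedule: ≥90 h infection period, 3 h prior cell attachment. Signal: luminescent β-galactosidase signal after 60 min lysis. Read-out: parasite load inhibition, %.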
Lmaj promast = reduces viability of Leishmania major promastigotes; resazurin fluorescence viability; inhibition, % at 10 µM; hit rate 9% among 200,000; AID 1063; in the data active = inhibition above about 50%;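 note: promastigotes grown with compound for 44 hours at 28 °C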
CHOP UPR activ = apoptotic UPR (CHOP) activation. activation, % at 10 µM. CHO-CHOP luciferase reporter, luminescence; percent of tunicamycin response over DMSO baseline. hit rate 0.34% among 330,000;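 active = at 10 µM dose, activation of 40% or more, normalized to positive control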;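 note: 100% = tunicamycin at 10 µg/mL and 0% = DMSO alone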
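Assay system: CHO cells with stable CHOP pathway luciferase reporter; Buffer or medium: F12 plus 10% serum; Times: 16-18 h cell attachment, then 6 h compound exposure, 37 °C; Signal: luciferase luminescence; Read-out basis: percent activation relative to tunicamycin control; Control set: tunicamycin high control, DMSO low control.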
Dynein transport = dynein cargo transport inhibition. 3617.4 mouse cells, GR-EGFP nuclear translocation imaging; test concentration mostly 20 µM; stimulated with dexamethasone, 1 µM; stronger effect = lower value. z-score, hits read low. hit rate 0.47% among 220,000. AID 1381;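 active = plate z-score of nuclear minus cytoplasmic receptor signal below a set negative limit, without overly bright fluorescence or cell loss, cut at about -3.5 in these data, passing the limit was not always enough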;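 note: z-score of nuclear minus cytoplasmic ring GR-EGFP intensity difference per well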
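Medium: Induction medium lacking tetracycline, stripped serum | Probe or stimulus: 1.0 µM final dexamethasone stimulus | Schedule: 48 h induction, then 1 h compound, then 30 min agonist, 37 °C | Signal: Automated 10x imaging of fixed Hoechst-stained cells | Evaluation: Per-cell GR-EGFP intensity, nucleus versus surrounding cytoplasmic ring, well-averaged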
Starred values were filed as active, the others as inactive; ? = inconclusive; . = no result shown.

SMILES	UPR XBP1 act	CHOP inh	T cruzi repl	Lmaj promast	CHOP UPR activ	Dynein transport
COc1ccc(CCNC(=O)c2ccc(CNS(=O)(=O)c3ccccc3)cc2)cc1OC	0	19	15	70*	2	0.73
CCCc1cc(=O)[nH]c(SCC(=O)Nc2ccc(N3CCCCC3)cc2)n1	-3	.	.	.	-1	.
S=C(Nc1ccccc1Cl)N(CCCN1CCOCC1)Cc1ccco1	1	37	-7	85*	1	1.5
O=C(CCCc1ccccc1)N1CCN(C2CCCCC2)CC1	0	.	-30	.	4	.
COc1ccc(CC(=O)O/N=C(\N)Cc2ccc(OC)c(OC)c2)cc1	-2	-3	11	92*	-2	1.7
Cc1ccccc1C(=O)NC1CCN(CC(=O)Nc2ccc3c(c2)OCCO3)CC1	-4	13	3	90*	-3	1.1
CCC1(c2ccc(F)cc2)NC(=O)N(CC(=O)c2cc(C)n(C3CC3)c2C)C1=O (stereo not drawn)	-4	.	18	.	0	.
CCCCN(CCCC)S(=O)(=O)c1ccc(OC)c2ncccc12	0	15	14	75*	-2	-0.29
COc1cc(/C=N/OCC(=O)Nc2cc(C)on2)ccc1OCc1ccccc1	-1	1	-1	64*	2	1.6
O=C(O)CC1NC(=S)N(c2ccccc2)C1=O (stereo not drawn)	-2	20	1	29	-1	-0.023
CCn1c(=O)cc(SCC(=O)N2CCN(c3ccccc3F)CC2)c2ccccc21	1	12	7	53*	0	-0.1
Cc1ccc(C(=O)N2CCCC(Nc3ccc(F)cc3)C2)cc1C (stereo not drawn)	-4	.	13	.	-2	.
COc1cccc(N2CC(C)Cn3c2nc2c3c(=O)[nH]c(=O)n2C)c1 (stereo not drawn)	-5	.	-8	.	2	.
Nc1nc(-c2ccccn2)nc(N)c1Cc1ccccc1F	17	-43	82*	95*	9	-1.4
O=C(CCc1nc2ccccc2s1)OCc1ccccc1	-5	21	-13	56*	2	-0.034
C[n+]1ccc(/C=C/c2c[nH]c3ccc(F)cc23)cc1	-4	.	?	.	0	.
O=C(CCl)N1c2ccccc2OCC1c1ccccc1 (stereo not drawn)	-5	106*	3	57*	22	-3.2
CCNc1nc(NCC)nc(N/N=C/c2ccc(Br)cc2)n1	5	23	18	50*	-1	-0.79
CC1(C)Oc2ccc(C(=O)NNC(=O)Nc3ccccc3)cc2NC1=O	-4	.	-3	.	1	.
CN(C)CCN(C)Cc1ccccc1Sc1cccc2ccccc12	2	20	47	100*	4	-3.1
O=C(CN1CCCCCCC1)N/N=C/c1ccc(F)c(F)c1	1	-6	-31	97*	0	0.28
CSc1ccc(CN2CCC(O)CC2)cc1	.	.	.	81*	.	-0.014
O=C(c1ccco1)N(CCCN1CCOCC1)c1nc(-c2ccc(F)cc2)cs1	-3	41	69*	21	1	0.97
CN(C)N1C(N)=C(C#N)C(c2cccc3ccccc23)C2=C1CC(c1ccccc1)CC2=O (stereo not drawn)	-3	46	1	96*	5	-0.82
COCCn1c(C)cc(C(=O)COC(=O)c2ccc[nH]c2=O)c1C	-6	43	-4	57*	-5	-0.51
SMILES	UPR XBP1 act	CHOP inh	T cruzi repl	Lmaj promast	CHOP UPR activ	Dynein transport
CCOC(=O)Cn1nc(-c2ccc(Cl)cc2)cc1N	-1	9	1	55*	5	-0.16
CCOC(=O)C1=C(C)NC(C)=C(C(=O)OCC)C1c1ccc(OC)cc1	0	16	10	65*	-1	-0.62
CCCCNC(=O)Oc1c(Br)cc2sc(=O)oc2c1Br	-1	103*	.	.	-2	-0.43
CC(=O)Nc1ccc2c(c1)C(C)(C)C(C)N2C (stereo not drawn)	-4	18	44	94*	0	0.56
N#C/C(=C/c1cccc(O)c1)C(=O)NCc1ccc(Cl)cc1	-4	.	-6	.	4	.
O=C(CCc1ccc(S(=O)(=O)NCc2ccccc2)cc1)N1CCN(Cc2ccc3c(c2)OCO3)CC1	-3	7	59*	24	1	1.3
COc1ccc(NC(=S)Nc2ccccc2)cc1	-1	-20	-17	.	2	-0.54
Oc1[nH]c2ccc(Br)cc2c1N=NC(=S)NCC1CCCO1 (stereo not drawn)	5	94*	60*	.	-2	0.54
Nc1c(-c2ccccc2)c(CSc2nc3ccccc3[nH]2)nn1-c1ccc(Cl)cc1	.	55	64*	97*	.	0.69
Cc1ccc(N2CCN(/N=C/c3c(C)nn(-c4ccccc4)c3Cl)CC2)cc1	-2	-5	-4	89*	-1	1.8
COc1cccc(/C=c2\sc3nc(-c4cccs4)nn3c2=O)c1OC	0	2	-28	-2	-1	1.2
CCc1cc2cc(C)cc(C)c2nc1SCC(=O)N1CCCC1	0	87*	.	15	-1	1.2
CC1CC(C)CN(CCC(=O)Nc2cccc(Cl)c2)C1 (stereo not drawn)	-1	-3	4	83*	-1	-0.43
Cc1ccc(NC(=O)c2ccc([N+](=O)[O-])s2)cc1S(=O)(=O)N1CCOCC1	1	.	.	.	4	.
Cc1ccc(C2CC(=O)C=C(Nc3ccc(Cl)cc3)C2)cc1 (stereo not drawn)	-1	73*	23	6	-1	-0.69
O=C(Nc1ccc2nc(C3CC3)n(Cc3ccc(F)cc3)c(=O)c2c1)c1ccco1	-1	-18	12	24	4	-0.07
O=C1c2cccc3c(N4CCCCC4)ccc(c23)C(=O)N1CCO	9	-35	13	10	8	-0.62
Cc1ccc(/C=N/Nc2nc(C)cc(C)n2)cc1	1	-6	3	.	0	0.44
COc1ccc(CN2CCC(C(=O)N3CCN(c4ccccc4F)CC3)CC2)cc1OC	0	10	40	-2	2	1.5
Cc1ccc(S(=O)(=O)/N=C(\CN2CCOCC2)N2CCCC2)cc1	-1	10	5	3	0	-0.82
COc1cccc(NC(=O)c2cccc(N3C(=O)C4C5C=CC(C5)C4C3=O)c2)c1 (stereo not drawn)	-2	.	9	.	1	.
